Assay results taken from ChEMBL document CHEMBL5244268, “Preventing Candida albicans biofilm formation using aromatic-rich piperazines” (Bioorg Med Chem, 2020).
Converted amounts (≈) assume the structure as drawn. The source made the active and inactive calls. The calls are words filed in the database; no cut-off is given here.

Experiments:
Candida albicans [1] = experiment: Antifungal activity against Candida albicans ATCC 28366 assessed as reduction in fungal growth incubated for 24 hrs by plate count determination; assay type: functional, organism-based
Candida albicans [2] = experiment: Antibiofilm activity against Candida albicans ATCC 28366 incubated for 24 to 48 hrs by crystal violet staining based absorbance spectrometry analysis; assay type: functional, organism-based; details: time 24-48 hrs
Method in brief: (§1)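 Overnight cultures (37 °C, aerobic, Sabouraud pH 7.0) adjusted to OD660 0.2, mixed 1:1 with two-fold serial dilutions in medium and incubated at 37 °C. Biofilm stained with crystal violet, dye released in 75% ethanol, A550 read. Growth relative to compound-free wells (100%) after blank subtraction. At least two independent experiments in triplicate, t test.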

Candida albicans [3] = experiment: Antifungal activity against Candida albicans ATCC 28366 assessed as reduction in fungal growth at up to 64 ug/ml incubated for 24 hrs by plate count determination; assay type: functional, organism-based; details: dose <= 64.0 µg/ml
Candida albicans [4] = experiment: Antibiofilm activity against Candida albicans ATCC 28366 assessed as inhibition of biofilm formation at 0.5 to 32 ug/ml incubated for 24 to 48 hrs by crystal violet staining based absorbance spectrometry analysis; assay type: functional, organism-based; details: dose 0.5-32 µg/ml, time 24-48 hrs; method in brief: as §1
Candida albicans [5] = experiment: Antibiofilm activity against Candida albicans ATCC 28366 assessed as disruption of preformed biofilm incubated for 12 hrs by crystal violet staining based absorbance spectrometry analysis; assay type: functional, organism-based
Method in brief: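 Mature biofilms grown 36 to 48 h in Sabouraud pH 7.0 without compound; medium and free cells removed, rinsed with 50 mM PBS pH 7.0, then two-fold serial dilutions in PBS added for 12 h at 37 °C. Residual biofilm stained with crystal violet, dye released in 75% ethanol, A550 read. PBS-treated biofilms as controls.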

Candida albicans [6] = experiment: Antibiofilm activity against Candida albicans ATCC 28366 assessed as inhibition of morphogenesis at 1 to 4 ug/ml incubated for 4 hrs in spider medium by microscopic analysis; assay type: functional, organism-based; details: dose 1-4 µg/ml
Method in brief: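 Yeast-form cells grown overnight in YPD at 30 °C. 50 µL inoculated into 5 mL hypha-inducing medium (e.g., Spider: 1% nutrient broth, 1% mannitol, 0.2% K2HPO4, pH 7.2) containing two-fold dilutions, then 4 h at 37 °C. At least 100 cells per replicate counted as hypha (pseudohyphae and intermediates included) or yeast. Compound-free control for maximal conversion. At least two independent experiments in triplicate.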

Candida albicans [7] = experiment: Antibiofilm activity against Candida albicans ATCC 28366 assessed as reduction in fungal growth at 1 to 4 ug/ml incubated for 4 hrs in spider medium by plate count determination; assay type: functional, organism-based; details: dose 1-4 µg/ml
Method in brief: (§2)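 After the 4 h, 37 °C morphogenesis incubation in Spider medium (YPD overnight inoculum, 50 µL into 5 mL), OD660 measured to follow fungal growth; C. albicans viability confirmed by plate count.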

Candida albicans [8] = experiment: Antibiofilm activity against Candida albicans LAM-1 assessed as reduction in fungal growth at 1 to 4 ug/ml incubated for 4 hrs in spider medium by plate count determination; assay type: functional, organism-based; details: dose 1-4 µg/ml; method in brief: as §2
Candida albicans [9] = experiment: Antifungal activity against Candida albicans ATCC 28366 assessed as inhibition of fungal growth incubated for 24 hrs by plate count determination; assay type: functional
Method in brief: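 Biofilm-assay setup (Sabouraud pH 7.0, inoculum OD660 0.2, serial two-fold dilutions, 37 °C). […] Highest value kept when replicates differ. At least two independent experiments in triplicate.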

Candida albicans [10] = experiment: Antibiofilm activity against Candida albicans ATCC 28366 assessed as inhibition of biofilm formation at 2 ug/ml incubated for 24 to 48 hrs by crystal violet staining based absorbance spectrometry analysis; assay type: functional, organism-based; details: dose 2.0 µg/ml, time 24-48 hrs; method in brief: as §1
Candida albicans [11] = experiment: Fungicidal activity against Candida albicans ATCC 28366 assessed as prevention of colony formation incubated for 24 hrs; assay type: functional
Candida albicans [12] = experiment: Antibiofilm activity against Candida albicans ATCC 28366 at up to 96 ug/ml incubated for 24 to 48 hrs by crystal violet staining based absorbance spectrometry analysis; assay type: functional, organism-based; details: dose <= 96.0 µg/ml, time 24-48 hrs; method in brief: as §1

Structure (SMILES) | Activity (Candida albicans [1]) | Activity (Candida albicans [2]) | Activity (Candida albicans [3]) | inhibition (Candida albicans [4]) | Activity (Candida albicans [5]) | Activity (Candida albicans [12]) | other results
CN1C[C@H](Cc2ccc(OCc3ccccc3)cc2)N(C)C[C@@H]1Cc1ccc(OCc2ccccc2)cc1 | inactive | inactive |  |  |  |  | 
c1ccc(COc2ccc(C[C@@H]3CN[C@H](Cc4ccccc4)CN3)cc2)cc1 |  |  | inactive | Active | inactive |  | inhibition (Candida albicans [6]): Active; Activity (Candida albicans [7]): inactive; Activity (Candida albicans [8]): inactive
c1ccc(COc2ccc(C[C@H]3CN[C@@H](Cc4ccc(OCc5ccccc5)cc4)CN3)cc2)cc1 |  |  |  |  | inactive |  | MIC (Candida albicans [9]): 24 µg/mL (≈ 50.1 µM); inhibition (Candida albicans [10]): Active; MFC (Candida albicans [11]): 24 µg/mL (≈ 50.1 µM)
Oc1ccc(C[C@H]2CN[C@@H](Cc3ccc(O)cc3)CN2)cc1 | inactive | inactive |  |  | inactive |  | 
Oc1ccc(C[C@@H]2CN[C@H](Cc3ccc(O)cc3)CN2)cc1 | inactive | inactive |  |  | inactive |  | 
c1ccc(COc2ccc(C[C@@H]3CN[C@@H](Cc4ccccc4)CN3)cc2)cc1 |  |  | inactive | Active | inactive |  | MIC (Candida albicans [9]): > 128 µg/mL
CN1C[C@H](Cc2ccccc2)N(C)C[C@@H]1Cc1ccccc1 |  |  |  |  |  | inactive | 
c1ccc(C[C@@H]2CN[C@H](Cc3ccccc3)CN2)cc1 |  |  |  |  | inactive | inactive | 
c1ccc(COc2ccc(C[C@H]3CN[C@H](Cc4ccccc4)CN3)cc2)cc1 |  |  | inactive | Active | inactive |  | 
CN1C[C@H](Cc2ccccc2)N(C)C[C@H]1Cc1ccccc1 |  |  |  |  |  | inactive | 
